# Experimental data of several laboratories.
# Compare with care: the assays were run in different laboratories.
# Target: Mitogen-activated protein kinase kinase kinase 9 (MAP3K9, Homo sapiens, UniProt P80192)
SMILES,observed,mode,method,concentration,measurement,value
Cc1ccc(C(=O)NCc2ccsc2)cc1C#Cc1cn(C(C)C)c2ncnc(N)c12,enzyme activity,inhibitor,,1 µM,activity vs control,25%
CN(C)CC#Cc1ccc(OCCCc2sc(N3CCc4cccc(C(=O)Nc5nc6ccccc6s5)c4C3)nc2C(=O)O)c(F)c1,cell-free assay,,competition with immobilised ligand,1 µM,remaining binding,92%
Cc1nn(CC(F)(F)F)cc1Nc1ncc(Br)c(NCc2ccc(S(N)(=O)=O)cc2)n1,enzyme activity,inhibitor,radiometric,1 µM,remaining activity,80%
COc1cc2ncnc(Nc3ccc(Oc4ccccc4)c(C)c3C)c2cc1OC,enzyme activity,inhibitor,,1 µM,inhibition,1%
Cc1nn(CC(F)(F)F)cc1Nc1nccc(NCCc2cnc[nH]2)n1,enzyme activity,inhibitor,radiometric,1 µM,remaining activity,77%
CCCCNc1ncc2c(-c3ccc(F)cc3)nn(C[C@H]3CC[C@H](N)CC3)c2n1,target engagement in cells,inhibitor,chemoproteomics,20 mM,inhibition,54.9%
c1ccc(N2CCN(Cc3nc4ccccc4[nH]3)CC2)nc1,binding,,competition with immobilised ligand,1 µM,remaining binding,100%
Cc1ccc(Nc2nccc(N(C)c3ccc4c(C)n(C)nc4c3)n2)cc1S(N)(=O)=O,enzyme activity,inhibitor,,10 µM,inhibition,92%
C#Cc1cccc(Nc2ncnc3cc(OCCOC)c(OCCOC)cc23)c1,cell-free assay,,,0.5 µM,remaining signal,111%
NS(=O)(=O)c1ccc(CNc2nc(Nc3cccc(NC(=O)N4CCCC4)c3)ncc2Br)cc1,enzyme activity,inhibitor,radiometric,1 µM,remaining activity,30%
Cc1c(C(=O)O)cc(-c2ccc(C3CCNCC3)cc2)c2ccc(-c3ccc(C(F)(F)F)cc3)cc12,binding,,competition with immobilised ligand,1 µM,remaining binding,92%
O=C1Nc2ccc(Cl)cc2C1=Cc1cc(Cl)c(O)c(Cl)c1,cell-free assay,,,0.5 µM,remaining signal,102%
Cc1nc(N2CC[C@@H](O)C2)ncc1-c1cc(C(F)(F)F)cc2[nH]ncc12,binding,,competition with immobilised ligand,1 µM,remaining binding,100%
CCCS(=O)(=O)Nc1ccc(F)c(C(=O)c2c[nH]c3ncc(-c4ccc(Cl)cc4)cc23)c1F,enzyme activity,inhibitor,,1 µM,inhibition,< 10%
CCOc1cc(-c2nncn2C)ccc1Nc1ncc2cc(C)nc(NCC(C)(C)C)c2n1,enzyme activity,inhibitor,FRET,1 µM,inhibition,38%
Cn1c(=O)n(-c2ccc(C(C)(C)C#N)cc2)c2c3cc(-c4cnc5ccccc5c4)ccc3ncc21,enzyme activity,inhibitor,,10 µM,remaining activity,67%
CNC(=O)c1cc(Oc2ccc(NC(=O)Nc3ccc(Cl)c(C(F)(F)F)c3)cc2)ccn1,enzyme activity,inhibitor,,10 µM,inhibition,23%
CN(c1ccnc(CNc2nc(Nc3ccc4c(c3)CC(=O)N4)ncc2C(F)(F)F)n1)S(C)(=O)=O,cell-free assay,,competition with immobilised ligand,1 µM,remaining binding,41%
c1ccc(CNc2nc(N3CCOc4ccccc43)nc3c2CCCC3)cc1,target engagement in cells,inhibitor,chemoproteomics,20 mM,inhibition,3.8%
Cc1nn(CC(F)(F)F)cc1Nc1nccc(NCCCNC(=O)C2CCC2)n1,enzyme activity,inhibitor,radiometric,1 µM,remaining activity,85%
CC(C)c1ccc(NC(=O)c2cccs2)c(-c2nc3ccccc3[nH]c2=O)c1,enzyme activity,inhibitor,,1 µM,activity vs control,92%
C[C@@H]1CN(c2cc(-c3nn(C)c4ccc(OC5(C)CC5)cc34)ncn2)C[C@H](C)O1,cell-free assay,,competition with immobilised ligand,1 µM,remaining binding,100%
O=C(NCCCNc1nc(Nc2cccc(CN3CCOCC3)c2)ncc1C1CC1)C1CCC1,enzyme activity,inhibitor,radiometric,1 µM,remaining activity,19%
CC/C(=N\NC(=O)NCc1cccc(O)c1)c1ccc(O)c(C)c1O,enzyme activity,inhibitor,,0.1 µM,inhibition,5.1%
NS(=O)(=O)c1ccc(CNc2nc(Nc3cccc(NC(=O)N4CCCC4)c3)ncc2C2CC2)cc1,enzyme activity,inhibitor,radiometric,1 µM,remaining activity,89%
COc1cccc(CNC(=O)c2nc3scc(COCc4ccc(C(=O)O)cc4)c3c(=O)[nH]2)c1,cell-free assay,,competition with immobilised ligand,1 µM,remaining binding,100%
NS(=O)(=O)c1ccc(CNc2nc(Nc3cccc(CN4CCOCC4)c3)ncc2Br)cc1,enzyme activity,inhibitor,radiometric,1 µM,remaining activity,25%
CCS(=O)(=O)c1cc2cc(C[C@](O)(CC(C)(C)c3ccc(F)cc3C(N)=O)C(F)(F)F)[nH]c2cn1,cell-free assay,,competition with immobilised ligand,1 µM,remaining binding,98%
O=C(NCCCNc1nc(Nc2cccc(NC(=O)N3CCCC3)c2)ncc1C1CC1)C1CCC1,enzyme activity,inhibitor,radiometric,1 µM,remaining activity,31%
O=C1NC(=O)c2cc(Nc3ccc(F)cc3)c(Nc3ccc(F)cc3)cc21,cell-free assay,,,0.5 µM,remaining signal,102%
